The values that follow come from ChEMBL document CHEMBL4680083, “Identification of Tricyclic Agonists of Sphingosine-1-phosphate Receptor 1 (S1P) Employing Ligand-Based Drug Design” (J Med Chem, 2016).

Calls of active or inactive are those of the source. The calls are words filed in the database; no cut-off is given here.

Sequence of Sphingosine 1-phosphate receptor 3 (Q99500 whole entry): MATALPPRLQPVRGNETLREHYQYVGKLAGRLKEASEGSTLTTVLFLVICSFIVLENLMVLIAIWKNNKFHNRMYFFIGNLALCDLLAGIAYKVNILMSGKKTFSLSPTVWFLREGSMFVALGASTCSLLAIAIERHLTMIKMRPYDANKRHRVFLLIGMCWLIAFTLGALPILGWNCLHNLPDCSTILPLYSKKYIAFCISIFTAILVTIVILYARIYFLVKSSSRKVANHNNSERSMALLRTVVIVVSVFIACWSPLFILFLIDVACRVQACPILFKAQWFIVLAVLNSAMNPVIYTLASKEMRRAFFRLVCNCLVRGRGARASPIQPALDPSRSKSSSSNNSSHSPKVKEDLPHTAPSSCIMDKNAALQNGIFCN

Test system in one data set: not listed separately
The experiment in a line: Selectivity index, ratio of EC50 for agonist activity at human S1P3 expressed in CHO cell membranes to EC50 for agonist activity at human S1P1 expressed in CHO cell membranes. Format: cell-based.
Conditions: not given
For `O=C(O)C1CN(Cc2ccc3c(c2)OCc2c-3noc2-c2noc(-c3ccccc3)c2C(F)(F)F)C1`, the Ratio EC50 came to 4400.

For `O=C(O)C1CN(Cc2ccc3c(c2)OCc2c-3noc2-c2onc(-c3ccccc3)c2C(F)(F)F)C1`, the Ratio EC50 was more than 120000.

Turning to `O=C(O)C1CN(Cc2ccc3c(c2)CCc2c-3noc2-c2nsc(-c3ccccc3)c2C(F)(F)F)C1`, the Ratio EC50 was determined as 4200.

Turning to `CC(C)Oc1ccc(-c2onc3c2CCc2cc(CN4CC(C(=O)O)C4)ccc2-3)cc1C(F)(F)F`, the Ratio EC50 came to 17000.

For the compound `O=C(O)C1CN(Cc2cc3c(cc2F)-c2noc(-c4noc(-c5ccccc5)c4C(F)(F)F)c2CC3)C1`, the Ratio EC50 was determined as 9400.

As to `CC1(c2onc(-c3onc4c3CCc3cc(CN5CC(C(=O)O)C5)ccc3-4)c2C(F)(F)F)CC1`, the Ratio EC50 was 1000.

For another data set, the system named is Rattus norvegicus. The experiment in a line: Reduction in circulating lymphocytes count in Lewis rat blood at 1 mg/kg, po measured at 4 hrs by hematology analyzer based analysis. Format: functional. Details: scale not given: the % may be the effect or the level left.
Conditions: not given
The method, boiled down: (§1)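 Lewis rats were given an oral dose as a solution or suspension in PEG300, with controls receiving vehicle only. Blood was taken by retro-orbital bleeding under isoflurane at 4 and 24 h. Lymphocytes were counted on a hematology analyzer. Reduction is relative to the vehicle group, averaged over the animals in each group (n = 3−4).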
The compound `O=C(O)C1CN(Cc2ccc3c(c2)OCc2c-3noc2-c2noc(-c3ccccc3)c2C(F)(F)F)C1` returned an Activity of 87%.

As for `O=C(O)C1CN(Cc2ccc3c(c2)OCc2c-3noc2-c2onc(-c3ccccc3)c2C(F)(F)F)C1`, the Activity is listed as 82%.

As for `O=C(O)C1CN(Cc2ccc3c(c2)CCc2c-3noc2-c2nsc(-c3ccccc3)c2C(F)(F)F)C1`, the Activity was determined as 82%.

Compound `CC(C)Oc1ccc(-c2onc3c2CCc2cc(CN4CC(C(=O)O)C4)ccc2-3)cc1C(F)(F)F` returned an Activity of 57%.

`O=C(O)C1CN(Cc2cc3c(cc2F)-c2noc(-c4noc(-c5ccccc5)c4C(F)(F)F)c2CC3)C1` showed an Activity of 74%.

For the compound `CC1(c2onc(-c3onc4c3CCc3cc(CN5CC(C(=O)O)C5)ccc3-4)c2C(F)(F)F)CC1`, the Activity is recorded as 85%.

For the next data set, the system named is Rattus norvegicus. The experiment in a line: Reduction in circulating lymphocytes count in Lewis rat blood at 1 mg/kg, po measured at 24 hrs by hematology analyzer based analysis. In kind it is functional. Details: scale not given: the % may be the effect or the level left.
Conditions: not given
In outline: as §1
Regarding `O=C(O)C1CN(Cc2ccc3c(c2)OCc2c-3noc2-c2noc(-c3ccccc3)c2C(F)(F)F)C1`, the Activity is 93%.

As to `O=C(O)C1CN(Cc2ccc3c(c2)OCc2c-3noc2-c2onc(-c3ccccc3)c2C(F)(F)F)C1`, the Activity was determined as 89%.

`O=C(O)C1CN(Cc2ccc3c(c2)CCc2c-3noc2-c2nsc(-c3ccccc3)c2C(F)(F)F)C1` displayed an Activity of 85%.

As for `CC(C)Oc1ccc(-c2onc3c2CCc2cc(CN4CC(C(=O)O)C4)ccc2-3)cc1C(F)(F)F`, the Activity came to 21%.

Compound `O=C(O)C1CN(Cc2cc3c(cc2F)-c2noc(-c4noc(-c5ccccc5)c4C(F)(F)F)c2CC3)C1` gave an Activity of 79%.

The compound `CC1(c2onc(-c3onc4c3CCc3cc(CN5CC(C(=O)O)C5)ccc3-4)c2C(F)(F)F)CC1` yielded an Activity of 34%.

Test system in another data set: not listed separately
The experiment in a line: Ratio of plasma concentration in Lewis rat at 1 mg/kg, po measured at 4 hrs to plasma concentration in Lewis rat at 1 mg/kg, po measured at 24 hrs. In kind it is ADME, organism-based. As to conditions: in vivo.
Regarding `O=C(O)C1CN(Cc2ccc3c(c2)OCc2c-3noc2-c2noc(-c3ccccc3)c2C(F)(F)F)C1`, the Ratio was 5.

`O=C(O)C1CN(Cc2ccc3c(c2)OCc2c-3noc2-c2onc(-c3ccccc3)c2C(F)(F)F)C1`: the Ratio was 6.

For `O=C(O)C1CN(Cc2ccc3c(c2)CCc2c-3noc2-c2nsc(-c3ccccc3)c2C(F)(F)F)C1`, the Ratio amounted to 6.

As for `CC(C)Oc1ccc(-c2onc3c2CCc2cc(CN4CC(C(=O)O)C4)ccc2-3)cc1C(F)(F)F`, the Ratio stood at 6.

As to `O=C(O)C1CN(Cc2cc3c(cc2F)-c2noc(-c4noc(-c5ccccc5)c4C(F)(F)F)c2CC3)C1`, the Ratio was determined as 7.

As for `CC1(c2onc(-c3onc4c3CCc3cc(CN5CC(C(=O)O)C5)ccc3-4)c2C(F)(F)F)CC1`, the Ratio is 48.

A further data set concerns the target Sphingosine 1-phosphate receptor 3 (Homo sapiens, UniProt Q99500). The experiment in a line: Agonist activity at human S1P3 expressed in CHO cell membranes assessed as stimulation of [35S]-GTPgamma-S binding measured after 45 mins by liquid scintillation counting method. Details: species or system Cell membrane.
Conditions: not given
A word on the EC50: it is the concentration giving half of the maximal effect. On to `O=C(O)C1CN(Cc2ccc3c(c2)OCc2c-3noc2-c2noc(-c3ccccc3)c2C(F)(F)F)C1`, for which the EC50 turned out to be 1200 nM.

As to `O=C(O)C1CN(Cc2ccc3c(c2)OCc2c-3noc2-c2onc(-c3ccccc3)c2C(F)(F)F)C1`, the EC50 is more than 31000 nM.

For the compound `O=C(O)C1CN(Cc2ccc3c(c2)CCc2c-3noc2-c2nsc(-c3ccccc3)c2C(F)(F)F)C1`, the EC50 came out at 1400 nM.

With `CC(C)Oc1ccc(-c2onc3c2CCc2cc(CN4CC(C(=O)O)C4)ccc2-3)cc1C(F)(F)F`, the EC50 amounted to 26000 nM.

Consider `O=C(O)C1CN(Cc2cc3c(cc2F)-c2noc(-c4noc(-c5ccccc5)c4C(F)(F)F)c2CC3)C1`, for which the EC50 is 15000 nM.

As for `CC1(c2onc(-c3onc4c3CCc3cc(CN5CC(C(=O)O)C5)ccc3-4)c2C(F)(F)F)CC1`, the half-maximal effective concentration (EC50) was 1300 nM.

Test system in a further data set: not listed separately
Briefly: Plasma concentration in Lewis rat at 1 mg/kg, po measured at 4 hr. As to conditions: Lewis, plasma. In kind it is ADME, organism-based. In outline:
(§2)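 Lewis rats received a single oral 1.0 mg/kg dose as solution or suspension in PEG300. Blood was drawn retro-orbitally under isoflurane at 4 h and 24 h, within the blood lymphocyte reduction study. n = 3−4 per group, group mean reported.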
Compound `O=C(O)C1CN(Cc2ccc3c(c2)OCc2c-3noc2-c2noc(-c3ccccc3)c2C(F)(F)F)C1` had a concentration at 4 h of 230 nM.

`O=C(O)C1CN(Cc2ccc3c(c2)OCc2c-3noc2-c2onc(-c3ccccc3)c2C(F)(F)F)C1` had a concentration at 4 h of 330 nM.

`O=C(O)C1CN(Cc2ccc3c(c2)CCc2c-3noc2-c2nsc(-c3ccccc3)c2C(F)(F)F)C1` registered a concentration at 4 h of 150 nM.

`CC(C)Oc1ccc(-c2onc3c2CCc2cc(CN4CC(C(=O)O)C4)ccc2-3)cc1C(F)(F)F` returned a concentration at 4 h of 28 nM.

On to `O=C(O)C1CN(Cc2cc3c(cc2F)-c2noc(-c4noc(-c5ccccc5)c4C(F)(F)F)c2CC3)C1`, for which the concentration at 4 h was found to be 320 nM.

The compound `CC1(c2onc(-c3onc4c3CCc3cc(CN5CC(C(=O)O)C5)ccc3-4)c2C(F)(F)F)CC1` registered a concentration at 4 h of 190 nM.

For the next data set, the target named is Sphingosine 1-phosphate receptor 1 (Homo sapiens, UniProt P21453). The experiment in a line: Agonist activity at human S1P1 expressed in CHO cell membranes assessed as stimulation of [35S]-GTPgamma-S binding measured after 45 mins by liquid scintillation counting method. Details: species or system Cell membrane.
Sequence of Sphingosine 1-phosphate receptor 1 (P21453 whole entry): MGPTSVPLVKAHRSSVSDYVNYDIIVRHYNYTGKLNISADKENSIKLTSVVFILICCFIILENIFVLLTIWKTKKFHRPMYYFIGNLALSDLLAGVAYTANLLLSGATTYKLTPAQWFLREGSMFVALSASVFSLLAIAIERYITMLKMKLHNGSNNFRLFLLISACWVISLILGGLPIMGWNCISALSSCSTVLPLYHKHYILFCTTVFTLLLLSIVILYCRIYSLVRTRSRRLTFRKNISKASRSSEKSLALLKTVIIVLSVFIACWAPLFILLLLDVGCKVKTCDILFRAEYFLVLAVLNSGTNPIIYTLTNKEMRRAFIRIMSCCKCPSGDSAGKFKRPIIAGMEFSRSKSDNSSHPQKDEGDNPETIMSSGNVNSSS
Conditions: not given
In outline:
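S1P1/CHO cell membranes at 3 μg protein/well with 3-fold compound dilutions. [35S]GTPγS 0.2 nM final, 45 min at room temperature. Filter-plate capture, water washes, scintillation counting. EC50 taken at 50% of each compound's own Ymax.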
Regarding `O=C(O)C1CN(Cc2ccc3c(c2)OCc2c-3noc2-c2noc(-c3ccccc3)c2C(F)(F)F)C1`, the EC50 was 0.27 nM.

`O=C(O)C1CN(Cc2ccc3c(c2)OCc2c-3noc2-c2onc(-c3ccccc3)c2C(F)(F)F)C1`: the EC50 was 0.25 nM.

With `O=C(O)C1CN(Cc2ccc3c(c2)CCc2c-3noc2-c2nsc(-c3ccccc3)c2C(F)(F)F)C1`, the EC50 stood at 0.33 nM.

In the case of `CC(C)Oc1ccc(-c2onc3c2CCc2cc(CN4CC(C(=O)O)C4)ccc2-3)cc1C(F)(F)F`, the EC50 stood at 1.5 nM.

As for `O=C(O)C1CN(Cc2cc3c(cc2F)-c2noc(-c4noc(-c5ccccc5)c4C(F)(F)F)c2CC3)C1`, the EC50 came out at 1.6 nM.

As to `CC1(c2onc(-c3onc4c3CCc3cc(CN5CC(C(=O)O)C5)ccc3-4)c2C(F)(F)F)CC1`, the EC50 worked out at 1.3 nM.

In the next data set the test system is Rattus norvegicus. The experiment in a line: Antiarthritic activity in Lewis rat model of Complete Freund's adjuvant-induced arthritis assessed as reduction in paw swelling at 0.1 mg/kg, po qd administered for 21 days after CFA injection and measured weekly three times upto day 21 by water displacement plethysmometry. In kind it is functional. The note with it: time 21.0 day. In outline: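 Male Lewis rats, 200−225 g, n = 8 per group. Immunized at the tail base with 100 μL of 10 mg/mL ground Mycobacterium butyricum in incomplete Freund's adjuvant. Oral dosing once daily in PEG300 vehicle from the day of immunization for 21 days, at 0.03, 0.1 or 1.0 mg/kg. Dexamethasone 0.1 mg/kg PO QD as positive control. Paw volume by water displacement plethysmometry, day 7 to day 21.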
Consider `C[C@@H]1C[C@H]2[C@@H]3CCC4=CC(=O)C=C[C@]4(C)[C@@]3(F)[C@@H](O)C[C@]2(C)[C@@]1(O)C(=O)CO`, for which the result was Active.

Test system in another data set: not listed separately
Briefly: Plasma concentration in Lewis rat at 1 mg/kg, po measured at 24 hrs. In kind it is ADME, organism-based. The note with it: Lewis, plasma. In outline:
as §2
The compound `O=C(O)C1CN(Cc2ccc3c(c2)OCc2c-3noc2-c2noc(-c3ccccc3)c2C(F)(F)F)C1` had a concentration at 24 h of 46 nM.

As to `O=C(O)C1CN(Cc2ccc3c(c2)OCc2c-3noc2-c2onc(-c3ccccc3)c2C(F)(F)F)C1`, the concentration at 24 h is 56 nM.

As to `O=C(O)C1CN(Cc2ccc3c(c2)CCc2c-3noc2-c2nsc(-c3ccccc3)c2C(F)(F)F)C1`, the concentration at 24 h is 26 nM.

Compound `CC(C)Oc1ccc(-c2onc3c2CCc2cc(CN4CC(C(=O)O)C4)ccc2-3)cc1C(F)(F)F` registered a concentration at 24 h of 5 nM.

Compound `O=C(O)C1CN(Cc2cc3c(cc2F)-c2noc(-c4noc(-c5ccccc5)c4C(F)(F)F)c2CC3)C1` showed a concentration at 24 h of 46 nM.

In turn, `CC1(c2onc(-c3onc4c3CCc3cc(CN5CC(C(=O)O)C5)ccc3-4)c2C(F)(F)F)CC1` registered a concentration at 24 h of 4 nM.
